The source of these data is ChEMBL document CHEMBL3580565, “Synthesis and Biological Evaluation of Cyclopentaquinoline Derivatives as Nonsteroidal Glucocorticoid Receptor Antagonists” (J Med Chem, 2015).

Series [1] in a line: AUC (0 to t) in Sprague-Dawley rat at 1 mg/kg, iv by LC/MS/MS analysis. The format is ADME, organism-based. As to conditions: in vivo. The essentials:
(§1)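 Single intravenous dose to male Sprague–Dawley rats (n = 4). Jugular vein blood drawn at 0.05, 0.25, 0.5, 1, 2, 4, 8 and 24 h, heparin anticoagulant, plasma separated by centrifugation. Plasma drug level measured by LC/MS/MS.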

For a further series, the system named is Rattus norvegicus. The series is described as follows: Antidepressant-like activity in Wistar rat assessed as decrease in immobility time at 100 mg/kg, po administered at 1, 5, 23.5 hrs prior to testing measured for 5 mins by forced swimming test relative to vehicle-treated control. The format is functional. Also noted: scale not given: the % may be the effect or the level left.

Series [2] is described as follows: Unbound brain to plasma concentration ratio in Sprague-Dawley rat at 30 mg/kg, po measured at 1 hr by LC/MS/MS analysis. It counts as ADME, organism-based. As to conditions: brain and plasma, read-out: K(p,uu,brain). The method in brief: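 Male SD rats given 30 mg/kg orally (n = 3 per time point), killed at 1 and 3 h. Heparinized blood collected for plasma; brain rinsed in saline, weighed, homogenized in five volumes (w/v) saline. Plasma and brain levels by LC/MS/MS. Kp,uu,brain is the ratio of unbound brain to unbound plasma concentration.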

In another series the target is Estrogen receptor (Homo sapiens, UniProt P03372). Description: Displacement of fluormone ES2 from human recombinant estrogen receptor-alpha expressed in insect Sf9 cells after 120 mins by fluorescence polarization assay. The essentials: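 Assay run at Cerep. Fluorescence polarization with Fluormone ES2 tracer, using recombinant human ERα expressed in Sf9 cells and ERβ expressed in Hi5 cells.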

Series [3] can be described thus: Cmax in Sprague-Dawley rat at 1 mg/kg, iv by LC/MS/MS analysis. The format is ADME, organism-based. Also noted: dose 1 mg/kg, route intravenous. As to conditions: in vivo. The essentials:
as §1

The nature of series [4]: Volume of distribution at steady state in Sprague-Dawley rat at 1 mg/kg, iv by LC/MS/MS analysis. The format is ADME, organism-based. As to conditions: in vivo, read-out: Vdss. The essentials:
as §1

The nature of series [5]: Cmax in Sprague-Dawley rat at 10 mg/kg, po by LC/MS/MS analysis. It counts as ADME, organism-based. Also noted: dose 10 mg/kg, route oral. As to conditions: in vivo. The method in brief:
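Male Sprague–Dawley rats dosed orally (n = 4). Jugular vein blood sampled at 0.25, 0.5, 1, 2, 4, 6 and 24 h into heparin, plasma obtained by centrifugation. Concentrations determined by LC/MS/MS.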

Another series has as its target T1, Progesterone receptor (Homo sapiens, UniProt P06401).
T1 sequence (P06401 whole entry): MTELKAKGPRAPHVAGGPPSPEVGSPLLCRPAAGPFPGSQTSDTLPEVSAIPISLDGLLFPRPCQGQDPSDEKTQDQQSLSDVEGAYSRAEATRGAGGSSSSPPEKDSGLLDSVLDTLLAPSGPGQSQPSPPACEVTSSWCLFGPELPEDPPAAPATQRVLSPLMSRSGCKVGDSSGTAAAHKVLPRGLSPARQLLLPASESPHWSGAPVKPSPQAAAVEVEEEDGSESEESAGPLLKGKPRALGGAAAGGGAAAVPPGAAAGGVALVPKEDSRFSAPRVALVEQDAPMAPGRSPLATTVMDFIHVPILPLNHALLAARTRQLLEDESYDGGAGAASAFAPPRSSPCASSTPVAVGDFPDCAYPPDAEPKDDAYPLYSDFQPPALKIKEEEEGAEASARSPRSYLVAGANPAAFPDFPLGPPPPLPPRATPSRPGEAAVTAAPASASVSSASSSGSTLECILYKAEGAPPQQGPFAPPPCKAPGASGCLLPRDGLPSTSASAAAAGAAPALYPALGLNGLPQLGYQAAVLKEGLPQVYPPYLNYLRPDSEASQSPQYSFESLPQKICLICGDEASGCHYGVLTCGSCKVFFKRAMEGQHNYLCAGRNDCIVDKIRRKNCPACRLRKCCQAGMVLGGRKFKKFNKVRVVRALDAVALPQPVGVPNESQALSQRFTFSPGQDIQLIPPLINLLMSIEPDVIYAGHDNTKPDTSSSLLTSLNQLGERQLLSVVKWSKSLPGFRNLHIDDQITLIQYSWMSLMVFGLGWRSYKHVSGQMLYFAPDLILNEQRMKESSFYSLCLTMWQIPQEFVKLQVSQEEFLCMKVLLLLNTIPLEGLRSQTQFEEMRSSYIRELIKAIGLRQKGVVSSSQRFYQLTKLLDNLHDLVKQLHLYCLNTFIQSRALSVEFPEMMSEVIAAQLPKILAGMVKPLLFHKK
The series is described as follows: Displacement of [3H]-progesterone from cytosolic fraction of human recombinant progesterone-B receptor by scintillation counting analysis.

Each structure is given as a SMILES string.

Chain of Estrogen receptor (P03372 whole entry, looked up): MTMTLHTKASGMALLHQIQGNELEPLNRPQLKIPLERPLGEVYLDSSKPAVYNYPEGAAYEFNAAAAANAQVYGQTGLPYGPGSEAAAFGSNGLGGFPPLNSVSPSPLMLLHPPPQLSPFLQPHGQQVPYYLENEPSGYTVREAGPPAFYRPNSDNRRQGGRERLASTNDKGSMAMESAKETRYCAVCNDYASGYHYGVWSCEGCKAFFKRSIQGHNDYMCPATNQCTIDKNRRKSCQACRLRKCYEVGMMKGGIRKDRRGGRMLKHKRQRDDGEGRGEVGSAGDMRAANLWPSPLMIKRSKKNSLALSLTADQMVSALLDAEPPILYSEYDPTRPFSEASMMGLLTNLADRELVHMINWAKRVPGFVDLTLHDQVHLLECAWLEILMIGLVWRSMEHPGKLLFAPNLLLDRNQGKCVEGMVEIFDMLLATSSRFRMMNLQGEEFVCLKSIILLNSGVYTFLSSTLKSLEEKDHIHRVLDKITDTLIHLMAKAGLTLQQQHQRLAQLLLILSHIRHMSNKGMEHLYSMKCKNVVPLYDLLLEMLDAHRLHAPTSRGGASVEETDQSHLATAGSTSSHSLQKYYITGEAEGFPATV

With `Cc1noc(C)c1-c1cc2c(c3c1CCC3)NC(C)(C)C(=O)C2(C)C`, in series [1], the AUC(0-t) came to 410 ng·h/mL. For the same compound, in the series on Rattus norvegicus, the Activity stood at 80.7%. Besides, in series [2], the Kp uu at 1 h is 1.8. Further, the Ki at Estrogen receptor is more than 2.3 µM; at Progesterone receptor it was 1.48 µM. For the same compound, the Cmax in series [3] worked out at 633 ng/mL; in series [5], 273 ng/mL. Further, the Vd in series [4] is 6.13 L/kg.
